Experimental data published in ChEMBL document CHEMBL1132477, “Design and synthesis of novel alpha(1)(a) adrenoceptor-selective antagonists. 2. Approaches to eliminate opioid agonist metabolites via modification of linker and 4-methoxycarbonyl-4-phenylpiperidine moiety” (J Med Chem, 1999).

Columns and labels:
[1] = target: Adrenergic receptor alpha-1 (Homo sapiens) (UniProt P35348+P25100+P35368); test: Selectivity ratio( alpha-1b,1d/alpha1a); type: protein assay
Canis familiaris [2] = species on record: Canis familiaris; test: Potency to inhibit phenylephrine induced intraurethral pressure in dog.; type: functional, Canis lupus familiaris, Urethra
Summary of the method: (§1)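 In dogs, diastolic blood pressure and intraurethral pressure were stimulated with phenylephrine. Antagonist potency was expressed as Kb in µg/kg.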

[3] = Plasma half life in rat; type: ADME, organism-based
Rattus norvegicus [4] = species on record: Rattus norvegicus; test: Duration of action in rat; type: ADME, organism-based; conditions: in vivo
Rattus norvegicus [5] = species on record: Rattus norvegicus; test: Dose required to inhibit 50% of contractile responses induced by phenylephrine in rat prostate.; type: functional, Prostate gland
Rattus norvegicus [6] = species on record: Rattus norvegicus; test: Antagonism against phenylephrine induced contractions in rat prostate.; type: functional, Prostate gland
[7] = target: T1, Alpha-1D adrenergic receptor (Homo sapiens, UniProt P25100); test: In vitro binding affinity against alpha-1D adrenergic receptor (cloned human).
T1 sequence (P25100 whole entry): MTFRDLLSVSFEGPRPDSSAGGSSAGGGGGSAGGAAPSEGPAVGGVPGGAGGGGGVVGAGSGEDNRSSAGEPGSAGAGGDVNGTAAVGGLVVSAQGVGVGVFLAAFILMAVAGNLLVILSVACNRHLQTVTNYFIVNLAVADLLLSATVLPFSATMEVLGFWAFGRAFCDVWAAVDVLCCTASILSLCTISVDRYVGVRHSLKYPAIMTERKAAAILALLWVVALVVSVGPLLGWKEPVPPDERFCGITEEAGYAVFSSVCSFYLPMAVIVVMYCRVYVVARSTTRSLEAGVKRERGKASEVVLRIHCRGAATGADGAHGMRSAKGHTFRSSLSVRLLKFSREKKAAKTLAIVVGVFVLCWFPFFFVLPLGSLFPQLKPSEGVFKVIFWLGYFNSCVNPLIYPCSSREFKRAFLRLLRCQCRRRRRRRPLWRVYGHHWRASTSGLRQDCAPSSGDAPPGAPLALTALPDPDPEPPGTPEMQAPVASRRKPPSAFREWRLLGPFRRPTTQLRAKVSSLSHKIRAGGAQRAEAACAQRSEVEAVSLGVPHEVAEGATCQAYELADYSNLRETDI

[8] = Bioavailability in dog; type: ADME, organism-based, Canis lupus familiaris; conditions: in vivo
[9] = target: T2, Alpha-1B adrenergic receptor (Homo sapiens, UniProt P35368); test: In vitro binding affinity against Alpha-1B adrenergic receptor cloned from human.
T2 sequence (P35368 whole entry): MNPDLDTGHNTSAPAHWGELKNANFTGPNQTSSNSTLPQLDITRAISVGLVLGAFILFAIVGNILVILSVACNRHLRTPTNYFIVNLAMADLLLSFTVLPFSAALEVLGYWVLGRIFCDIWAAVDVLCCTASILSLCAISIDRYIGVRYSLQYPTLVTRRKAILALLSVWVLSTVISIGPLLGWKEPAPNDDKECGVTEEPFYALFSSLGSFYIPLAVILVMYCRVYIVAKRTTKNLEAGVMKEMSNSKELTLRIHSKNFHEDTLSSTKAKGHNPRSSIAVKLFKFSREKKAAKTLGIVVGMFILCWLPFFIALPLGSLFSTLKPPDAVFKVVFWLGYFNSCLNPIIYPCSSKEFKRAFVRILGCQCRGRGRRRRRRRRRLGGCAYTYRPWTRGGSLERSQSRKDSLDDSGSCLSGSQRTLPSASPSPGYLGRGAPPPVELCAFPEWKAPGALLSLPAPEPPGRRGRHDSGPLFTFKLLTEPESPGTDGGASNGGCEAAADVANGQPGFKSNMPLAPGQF

[10] = Plasma half life in dog; type: ADME, organism-based, Canis lupus familiaris
[11] = target: T3, Alpha-1A adrenergic receptor (Homo sapiens, UniProt P35348); test: In vitro binding affinity against alpha-1A adrenergic receptor of human clones
T3 sequence (P35348 whole entry): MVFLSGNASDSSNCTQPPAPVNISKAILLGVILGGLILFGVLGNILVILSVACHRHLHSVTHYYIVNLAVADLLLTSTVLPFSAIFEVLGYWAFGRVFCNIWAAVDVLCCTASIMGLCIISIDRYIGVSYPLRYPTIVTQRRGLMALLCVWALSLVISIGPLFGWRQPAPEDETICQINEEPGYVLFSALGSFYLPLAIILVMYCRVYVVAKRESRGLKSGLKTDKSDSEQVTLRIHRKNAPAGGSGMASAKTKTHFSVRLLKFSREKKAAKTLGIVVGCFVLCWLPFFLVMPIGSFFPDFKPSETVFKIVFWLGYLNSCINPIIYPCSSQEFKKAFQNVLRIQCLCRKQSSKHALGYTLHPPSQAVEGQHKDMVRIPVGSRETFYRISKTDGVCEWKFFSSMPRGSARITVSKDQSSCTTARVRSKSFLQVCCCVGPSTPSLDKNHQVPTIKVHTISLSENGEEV

[12] = Bioavailability in rat; type: ADME, organism-based; conditions: in vivo
Rattus norvegicus [13] = species on record: Rattus norvegicus; test: Antagonism against norepinephrine induced contractions in rat aorta.; type: functional
Mu-type opioid receptor = Mu-type opioid receptor (Mus musculus, UniProt P42866); test: Binding affinity against opioid receptor
Sequence of Mu-type opioid receptor (P42866 whole entry): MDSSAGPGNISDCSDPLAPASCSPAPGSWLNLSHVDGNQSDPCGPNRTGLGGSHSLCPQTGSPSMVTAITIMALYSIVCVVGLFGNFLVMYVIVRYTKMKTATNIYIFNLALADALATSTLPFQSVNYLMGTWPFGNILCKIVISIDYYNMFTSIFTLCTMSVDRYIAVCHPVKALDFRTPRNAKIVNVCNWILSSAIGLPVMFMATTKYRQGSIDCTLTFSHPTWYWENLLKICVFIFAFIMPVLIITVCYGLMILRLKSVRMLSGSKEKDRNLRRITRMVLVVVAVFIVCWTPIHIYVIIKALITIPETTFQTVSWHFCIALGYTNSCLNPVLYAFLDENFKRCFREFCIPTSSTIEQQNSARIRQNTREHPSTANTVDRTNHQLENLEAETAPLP

Canis familiaris [14] = species on record: Canis familiaris; test: Potency to inhibit phenylephrine induced diastolic blood pressure in dog.; type: functional, Canis lupus familiaris, Artery; summary of the method: as §1

## CCC1=C(C(N)=O)C(c2ccc(F)cc2F)N(C(=O)NCCCN2CCC(C#N)(c3ccccc3)CC2)C(=O)N1 (stereo not given)
[1]
  Ratio: > 900
Canis familiaris [2]
  Kb: 14.2 µg/kg
[3]
  half-life: 24 min
Rattus norvegicus [4]
  Time: 1.5 h
Rattus norvegicus [5]
  AD50: 18 µg/kg
Rattus norvegicus [6]
  Kb: 2.2 nM
[7]
  Ki: 1280 nM
[8]
  bioavailability: 32%
[9]
  Ki: 610 nM
[10]
  half-life: 138 min
[11]
  Ki: 0.7 nM
[12]
  bioavailability: 8%
Rattus norvegicus [13]
  Kb: > 1000 nM
Mu-type opioid receptor
  Ki: 51 µM
Canis familiaris [14]
  Kb: >300 µg/kg
